Experimental data as given in ChEMBL document CHEMBL3739347, “Tubulin modulating antifungal and antiproliferative pyrazinone derivatives” (Bioorg Med Chem, 2016).
pIC50: −log10 of the molar value. Activity calls are given as the source filed them. The rule behind the calls is not given here.

Assays:
[1] = tested on: Botrytis cinerea; assay: Antifungal activity against Botryotinia fuckeliana infected in orange pixie tomato seedlings at 10 ppm relative to control; assay type: functional
Outline: (§1)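 Orange Pixie tomato seedlings sprayed to run-off with test suspension, then inoculated next day with a Botryotinia fuckeliana spore suspension. Kept saturated at 20 °C for 48 h, then 1 more day at 24 °C in a growth chamber before rating. Rates in ppm. Expressed as percent control relative to untreated control plants.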

[2] = tested on: Puccinia triticina; assay: Antifungal activity against Puccinia recondita f. sp. tritici infected in wheat seedlings at 2 ppm relative to control; assay type: functional
Outline: (§2)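 Test suspension sprayed to run-off on Stevens wheat seedlings. Next day inoculated with a Puccinia recondita f. sp. tritici spore suspension. Held 24 h in a saturated atmosphere at 20 °C, then 7 days in a 20 °C growth chamber before disease rating. Rates in ppm. Given as percent control versus untreated control plants.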

[3] = tested on: Puccinia triticina; assay: Antifungal activity against Puccinia recondita f. sp. tritici infected in wheat seedlings at 10 ppm relative to control; assay type: functional; outline: as §2
[4] = tested on: Parastagonospora nodorum; assay: Antifungal activity against Stagonospora nodorum infected in wheat seedlings at 2 ppm relative to control; assay type: functional
Outline: (§3)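 Wheat seedlings, treated the day before, inoculated with a Stagonospora nodorum spore suspension. Held in a saturated atmosphere at 20 °C for 48 h, then 5 days in a growth chamber at 22 °C, then disease rated. Rates in ppm. Scored as percent control relative to untreated control plants.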

[5] = tested on: Botrytis cinerea; assay: Antifungal activity against Botryotinia fuckeliana infected in orange pixie tomato seedlings at 40 ppm relative to control; assay type: functional; outline: as §1
[6] = tested on: Parastagonospora nodorum; assay: Antifungal activity against Stagonospora nodorum infected in wheat seedlings at 10 ppm relative to control; assay type: functional; outline: as §3
[7] = tested on: Puccinia triticina; assay: Antifungal activity against Puccinia recondita f. sp. tritici infected in wheat seedlings at 200 ppm relative to control; assay type: functional; outline: as §2
[8] = tested on: Parastagonospora nodorum; assay: Antifungal activity against Stagonospora nodorum infected in wheat seedlings at 200 ppm relative to control; assay type: functional; outline: as §3
[9] = tested on: Puccinia triticina; assay: Antifungal activity against Puccinia recondita f. sp. tritici infected in wheat seedlings at 40 ppm relative to control; assay type: functional; outline: as §2
[10] = tested on: Parastagonospora nodorum; assay: Antifungal activity against Stagonospora nodorum infected in wheat seedlings at 40 ppm relative to control; assay type: functional; outline: as §3
[11] = Antiproliferative activity against human Rhabdomyosarcoma cells after 96 hrs by MTS assay; assay type: functional, cell-based; details: Rhabdomyosarcoma cell
Outline: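 Rhabdomyosarcoma cells (ATCC CCL-136) seeded at 10,000 cells/well and allowed to adhere 1–3 h. Medium then replaced with compound-containing medium over a concentration range. Grown 96 h at 37 °C, 5% CO2. Viable cells read by MTS/PMS formazan after 3–4 h at 37 °C, absorbance 490 nm. Data normalized to solvent-only wells; IC50 in nM.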

[12] = tested on: Botrytis cinerea; assay: Antifungal activity against Botryotinia fuckeliana infected in orange pixie tomato seedlings at 2 ppm relative to control; assay type: functional; outline: as §1
[13] = tested on: Botrytis cinerea; assay: Antifungal activity against Botryotinia fuckeliana infected in orange pixie tomato seedlings at 200 ppm relative to control; assay type: functional; outline: as §1
[14] = target: T1, Tubulin (Bos taurus) (UniProt Q6B856+Q862L2+Q862F3); assay: Induction of bovine tubulin polymerization at 3 uM by microplate reader; assay type: protein assay
Outline: (§4)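 Purified bovine tubulin at 4 mg/ml in 80 mM PIPES pH 6.9, 0.5 mM EGTA, 2 mM MgCl2, 1 mM GTP. Compound added at reaction start at constant DMSO. Polymerization started at 37 °C and followed over time by absorbance at 340 nm. Controls: paclitaxel 10 µM (positive) and 0.5% DMSO (negative).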

[15] = target: T1, Tubulin (Bos taurus); assay: Induction of bovine tubulin polymerization at 10 uM by microplate reader; assay type: protein assay; outline: as §4

| SMILES | Activity [1] | Activity [2] | Activity [3] | Activity [4] | Activity [5] | Activity [6] | Activity [7] | Activity [8] | Activity [9] | Activity [10] | pIC50 [11] | Activity [12] | Activity [13] | Activity [14] | Activity [15] |
| --- | --- | --- | --- | --- | --- | --- | --- | --- | --- | --- | --- | --- | --- | --- | --- |
| CC[C@H](C)Cn1c(-c2c(F)cc(OCCCN(C)C)cc2F)c(Cl)nc(-n2cccn2)c1=O | 94% | 0% | 89% | 0% | 94% | 0% | 100% | 94% | 99% | 0% | 8.89 | 0% | – | – | – |
| CC(C)Cn1c(-c2c(F)cc(F)cc2F)c(Cl)nc(-n2cccn2)c1=O | 100% | 92% | 100% | 0% | 100% | 90% | 100% | 100% | 100% | 100% | – | 100% | 100% | Active | – |
| CC[C@H](C)Cn1c(-c2c(F)cc(F)cc2F)c(Cl)nc(-n2cccn2)c1=O | 100% | 99% | 100% | 0% | 100% | 99% | – | – | 100% | 100% | 7.70 | 100% | – | – | – |
| CC(C)Cn1c(-c2c(F)cccc2F)c(Cl)nc(-n2cccn2)c1=O | 97% | 28% | 100% | 0% | 99% | 92% | – | – | 100% | 99% | – | 75% | – | Active | – |
| CC[C@H](C)Cn1c(-c2c(F)cccc2F)c(Cl)nc(-n2ccnn2)c1=O | 33% | – | 67% | – | 81% | 0% | 73% | 73% | 67% | 0% | – | – | 98% | – | – |
| CC(C)Cn1c(-c2c(F)cccc2F)c(Br)nc(-n2cccn2)c1=O | 99% | – | 88% | – | 100% | 86% | 100% | 100% | 99% | 100% | – | – | 100% | – | – |
| CC[C@H](C)Cn1c(-c2c(F)cc(OCCN(C)C)cc2F)c(Cl)nc(-n2cccn2)c1=O | 0% | – | 55% | – | 68% | – | 100% | – | 91% | – | 6.68 | – | 99% | – | – |
| CC(=O)O[C@H]1C(=O)[C@@]2(C)[C@H]([C@H](OC(=O)c3ccccc3)[C@]3(O)C[C@H](OC(=O)[C@H](O)[C@@H](NC(=O)c4ccccc4)c4ccccc4)C(C)=C1C3(C)C)[C@]1(OC(C)=O)CO[C@@H]1C[C@@H]2O [PACLITAXEL] | – | – | – | – | – | – | 95% | 91% | – | – | 8.08 | – | 0% | – | Active |
